From PubChem
This is a sample that favours compounds with a hit; in the whole collection about 2.1% have one here.
zVAD death inh: L929 zVAD cell death inhibition; L929 zVAD necroptosis rescue, ATP luminescence, 24 h; with zVAD 60 µM; viability rescue, % at 10 µM; hit rate 0.38% among 220,000; AID 1377;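 active = activation, scaled between plate controls, above about 75%, limit read from the data; inactive = activation under that limit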
Hck-Nef inh: human Hck-Nef kinase inhibition | P08631 | Recombinant Hck-YEEI plus Nef, Z-Lyte FRET kinase assay | inhibition, % at 20 µM | hit rate 0.68% among 220,000 | AID 463187;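 active = Hck-Nef kinase inhibition above about 50%, limit read from the data; inactive = inhibition below that limit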
Target sequence (P08631 whole entry, looked up): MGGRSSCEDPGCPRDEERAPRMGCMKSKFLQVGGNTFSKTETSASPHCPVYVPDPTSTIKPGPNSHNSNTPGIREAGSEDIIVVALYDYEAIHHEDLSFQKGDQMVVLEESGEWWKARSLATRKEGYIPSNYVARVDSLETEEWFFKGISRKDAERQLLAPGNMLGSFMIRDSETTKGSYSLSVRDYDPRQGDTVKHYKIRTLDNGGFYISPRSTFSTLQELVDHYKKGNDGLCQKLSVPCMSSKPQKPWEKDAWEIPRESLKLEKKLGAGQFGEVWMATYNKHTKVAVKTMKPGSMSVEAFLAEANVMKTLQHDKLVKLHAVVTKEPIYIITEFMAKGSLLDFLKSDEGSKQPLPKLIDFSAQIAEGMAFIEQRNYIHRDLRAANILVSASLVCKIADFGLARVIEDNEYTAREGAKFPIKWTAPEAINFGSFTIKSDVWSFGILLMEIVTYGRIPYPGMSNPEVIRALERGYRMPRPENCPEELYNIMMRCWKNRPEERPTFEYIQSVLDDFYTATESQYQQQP
TNF death inh: inhibitors of TNF-alpha induced necroptosis in Jurkat FADD-/- cells | Jurkat FADD-/- TNF necroptosis rescue, ATP luminescence, 24 h; 0 = TNF only, 100 = no-TNF cells | activation (protection from cell death), % at 10 µM | hit rate 0.068% among 220,000;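 active = activation, meaning protection from cell death, of at least 50% relative to plate controls; inactive = activation below 50%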;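 note: necroptosis triggered by 40 ng/mL TNF-alpha added together with compound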
RanGTP-Imp inh: disruptors of Ran-importin-beta complex formation – biochemical, FRET, CFP-Ran, YFP-importin-beta, homogeneous, primary screen. inhibition, % (concentration not given with the values). cell-free CFP-Ran/YFP-importin-beta FRET ratio. hit rate 1.1% among 300,000;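 active = more than half of the replicate wells show a fall in the fluorescence ratio signal beyond about 16%, limit read from the data, passing the limit was not always enough; inconclusive = exactly half of the replicate wells pass the set limit; inactive = fewer than half of replicates pass the limit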
Runt-SMMHC FRET: blocks binding of human RUNX1 Runt domain to CBFb-SMMHC; Q01196+Q13951; Cerulean-Runt/Venus-CBFb-SMMHC FRET ratio 530/480, 1 h; inhibition, % at 20 µM; hit rate 0.74% among 220,000; AID 1434;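 active = mean inhibition across duplicate retests at 20 µM reaching about 50%, limit read from the data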;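 note: inhibitors lower the FRET ratio by blocking Runt binding to CBFb-SMMHC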
Runt-CBFb FRET: Runt domain-CBFb interaction inhibition; Q01196+Q13951; Cerulean-Runt/Venus-CBFb FRET ratio 530/480, 1 h; inhibition, % at 20 µM; hit rate 0.46% among 220,000; AID 1496;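 active = inhibition over about 50% at 20 µM in the single-dose screen, limit read from the data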
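Doses: 20 µM compound in 1% DMSO | Material: Cerulean-labeled Runt domain protein | Amount: Each fluorescent fusion protein 100 nM | Schedule: Two 1 h room-temperature incubations shielded from light | Measured by: FRET fluorescence | Evaluation: Loss of energy transfer signal | Controls: Unlabeled CBFb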
zVAD necrop conf: confirmed blocker of zVAD induced death in L929 cells; shares compounds with zVAD death inh; L929 zVAD-induced necroptosis rescue, ATP luminescence, 24 h; activation (protection from necroptosis), % at 10 µM; hit rate 16% among 760;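 active = mean protection from necroptosis of at least 50% over duplicate tests; inactive = mean protection below 50%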
A number is an active result; i = inactive; ? = inconclusive; nt = no result shown.

SMILES	zVAD death inh	Hck-Nef inh	TNF death inh	RanGTP-Imp inh	Runt-SMMHC FRET	Runt-CBFb FRET	zVAD necrop conf
CCOc1cc(/C=C(\C#N)c2[nH]nc(N)c2C#N)ccc1O	81.4	i	i	i	i	i	i
Cc1ccc(C2CC(=O)NC(SCC(=O)Nc3nccs3)=C2C#N)cc1 (stereo unspecified)	96.0	i	92.4	i	i	i	84.7
Brc1cc(-c2ccccc2)nc(-c2ccccc2)n1	nt	nt	nt	i	nt	nt	nt
CC1CCN(CCCNC(=O)CCNC(=O)Cn2cnc3ccccc3c2=O)CC1	nt	nt	nt	i	nt	nt	nt
O=C(N/N=C/c1cc(Br)ccc1OC(=O)c1ccc(Br)cc1)c1ccncc1	nt	nt	nt	i	nt	nt	nt
COc1cn(-c2ccccc2)nc1C(=O)NCc1ccc(C)cc1	nt	nt	nt	i	nt	nt	nt
COc1ccc(NC2CCCN(C(=O)c3cc4ncccn4n3)C2)cc1 (stereo unspecified)	nt	nt	nt	i	nt	nt	nt
C/C(=N\Nc1nc(-c2ccccc2)cs1)c1cccs1	i	i	i	i	i	i	nt
COc1ccc(OC)c(N2C(=O)CC(Cc3ccc(Cl)cc3)C2=O)c1 (stereo unspecified)	i	i	i	i	i	i	nt
CCOC(=O)/C=C1\Nc2ccccc2OC1=O	94	i	i	i	i	i	i
N#CC1CC(c2ccccc2)=NN1c1ccccc1[N+](=O)[O-] (stereo unspecified)	i	i	i	i	i	i	nt
CNC(=O)c1cc(Nc2nnc(-c3ccc(O)cc3)c3ccccc23)ccc1OC	80	i	i	i	i	i	i
O=C(CSc1nnnn1-c1ccc(O)cc1)Nc1ccc(N2CCOCC2)c(Cl)c1	75.5	i	i	?	i	i	75.1
Cc1cc2n(n1)C(c1ccccc1)CC(c1ccc(Br)cc1)=N2 (stereo unspecified)	i	i	i	nt	i	i	nt
COc1ccc(OC)c(S(=O)(=O)NC2CCCCNC2=O)c1 (stereo unspecified)	nt	nt	nt	i	nt	nt	nt
Cc1ccc2[nH]c3c(c2c1)CCc1cn[nH]c1-3	88.8	i	92.0	i	i	i	80.0
CCOC(=O)N1C(=O)C2(CCCCC2)N(c2ccccc2Cl)C1=S	i	i	i	i	i	i	nt
Cc1[nH]n(-c2ccccc2)c(=O)c1C=NC1CCCCC1	75.1	i	i	i	i	i	i
COc1ccccc1CC(=O)Nc1sc2c(c1C(N)=O)CCCC2	nt	nt	nt	i	nt	nt	nt
Cc1cc(C(=O)N/N=C/c2ccc(-c3ccccc3Cl)o2)n[nH]1	84	i	i	i	i	i	i
Cc1[nH]nc2c1C(c1c[nH]c3ccccc13)C(C#N)=C(N)O2 (stereo unspecified)	77	i	i	i	i	i	i
O=C(NCc1nc2ncc(Br)cc2[nH]1)c1ccccc1	i	i	i	i	i	i	nt
CCN(CC)CCNC(=O)c1cc2c(=O)n(C)c3ccccc3c2n1C	77	i	i	?	i	i	i
CCOC(=O)c1c(C)[nH]c(O)c1C=Nc1ccccc1	86.9	i	i	i	i	i	i
COc1ccc(-c2cc3ncnc(Cl)c3s2)cc1	nt	nt	nt	i	nt	nt	nt
SMILES	zVAD death inh	Hck-Nef inh	TNF death inh	RanGTP-Imp inh	Runt-SMMHC FRET	Runt-CBFb FRET	zVAD necrop conf
COc1ccc(-n2cnc3cc(NC(=O)c4ccco4)ccc32)cc1	82.6	i	i	i	i	i	i
O=c1cc(N2CCN(c3ccccc3)CC2)[nH]c(=O)n1C1CCCCC1	81.2	i	i	i	i	i	i
O=C(CCl)N(c1ccccc1)C1CCCCC1	78.2	i	i	?	i	i	65.8
CCn1c(=NC(=O)c2ccc(S(=O)(=O)N3CCOCC3)cc2)sc2cccc(OC)c21	77	i	i	i	i	i	i
Cc1ccc(/C=C/C(=O)N2CCN(S(=O)(=O)/C=C/c3ccccc3)CC2)o1	i	i	i	i	i	i	nt
COc1ccc(Cl)cc1Nc1nc(C)cc(C)c1C(N)=O	i	i	i	i	i	i	nt
Cc1ccc2c(c1)C(=C(C#N)C#N)C(=O)N2CCN1CCOCC1	88.5	i	i	i	i	i	i
O=C(NCCc1ccccc1)c1ccc(CS(=O)Cc2ccc(Cl)cc2)o1 (stereo unspecified)	nt	nt	nt	i	nt	nt	nt
